Results from paper PMC6980386 (Traffic (Copenhagen, Denmark), 2019).

Tests used:
[1] = molecular target: truncated huCD4 D1D2 L18A (Homo sapiens, UniProt P01730, L18A); test: Cell-free in vitro translation and translocation; format: biochemical; settings: 15 μM CADA
Method in brief: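 Truncated huCD4 D1D2 (lacking glycosylation sites and membrane anchor) was made by PCR and transcribed with T7. Proteinase K protection ran 30 min on ice and was quenched with PMSF. Products were separated by SDS-PAGE and imaged by phosphor imaging. The SP-cleaved band was normalised to the matching control. Data are from 2–5 independent experiments, compared with WT by Welch t test.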

FL huCD4 K27R = FL huCD4 K27R (Homo sapiens, UniProt P01730, K27R); test: CADA down-modulation of cellular huCD4; format: cell-based; settings: HEK293T, 48h
Method in brief: (§1)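 HEK293T cells, seeded overnight in DMEM with 10% serum, 1 mM sodium pyruvate and 0.075% NaHCO₃, were lipofected with full-length human CD4 (WT or mutant). Test compound in DMSO was added 6 h post-transfection as 1:5 serial dilutions (50–0.016 μM) for 48 h. Surface CD4 was stained with FITC/APC anti-CD4 (SK3) and read by flow cytometry. IC50 is 50% of the untreated signal, from four-parameter fits of ≥3 replicate experiments. FC is mutant/WT mean IC50.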

FL huCD4 R3A = FL huCD4 R3A (Homo sapiens, UniProt P01730, R3A); test: CADA down-modulation of cellular huCD4; format: cell-based
Method in brief: as §1

FL huCD4 L11A = FL huCD4 L11A (Homo sapiens, UniProt P01730, L11A); test: CADA down-modulation of cellular huCD4; format: cell-based
Method in brief: as §1

huCD4_1–32-YFP A22V = huCD4_1–32-YFP A22V (Homo sapiens, UniProt P01730, A22V); test: CADA inhibition of huCD4_1–32-YFP secretion; format: cell-based
Method in brief: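 HEK293T cells were lipofected with human CD4 residues 1–32 fused to the N-terminus of YFP (secreted, no membrane anchor). Test compound was added 6 h post-transfection as 1:5 serial dilutions (50–0.016 μM) for 48 h. Supernatant was captured on GFP-Trap magnetic beads for 1 h, washed in PBS, and YFP was read by flow cytometry. IC50 is 50% of the untreated control, from four-parameter fits of ≥3 replicate experiments. FC is mutant/WT mean IC50.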

FL huCD4 K26A = FL huCD4 K26A (Homo sapiens, UniProt P01730, K26A); test: CADA down-modulation of cellular huCD4; format: cell-based
Method in brief: as §1

FL huCD4 K27E = FL huCD4 K27E (Homo sapiens, UniProt P01730, K27E); test: CADA down-modulation of cellular huCD4; format: cell-based; settings: HEK293T, 48h
Method in brief: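 Transient transfection of HEK293T cells (Lipofectamine), seeded the night before. Test compound added 6 h post-transfection as a serial 1:5 dilution from 50 to 0.016 μM, then 48 h culture. Surface CD4 stained with FITC- or APC-labelled anti-human CD4 (clone SK3) and read by flow cytometry. IC50 is the concentration reducing signal to 50% of untreated control, interpolated from four-parameter curves (≥3 replicate experiments; 95% CI).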

FL huCD4 V5A = FL huCD4 V5A (Homo sapiens, UniProt P01730, V5A); test: CADA down-modulation of cellular huCD4; format: cell-based
Method in brief: as §1

huCD4_1–32-YFP P20A = huCD4_1–32-YFP P20A (Homo sapiens, UniProt P01730, P20A); test: CADA inhibition of huCD4_1–32-YFP secretion; format: cell-based
Method in brief: (§2)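 HEK293T cells were grown in DMEM with 10% FBS and 10 mM HEPES, seeded and left to adhere overnight, then transiently transfected with plasmid by Lipofectamine. Test compound was added 6 h after transfection as a 1:5 serial dilution (50 to 0.016 μM) for 48 h. Secreted YFP in the supernatant was captured on GFP-Trap magnetic beads for 1 h, washed with PBS and measured by flow cytometry. IC50 is the concentration that halves the signal relative to the untreated control, taken from a four-parameter fit of at least three replicate experiments. FC is the mutant mean IC50 divided by the WT mean IC50.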

FL huCD4 L18A = FL huCD4 L18A (Homo sapiens, UniProt P01730, L18A); test: CADA down-modulation of cellular huCD4; format: cell-based
Method in brief: as §1

FL huCD4 H9A = FL huCD4 H9A (Homo sapiens, UniProt P01730, H9A); test: CADA down-modulation of cellular huCD4; format: cell-based
Method in brief: as §1

FL huCD4 Q24A = FL huCD4 Q24A (Homo sapiens, UniProt P01730, Q24A); test: CADA down-modulation of cellular huCD4; format: cell-based
Method in brief: as §1

huCD4_1–32-YFP V28A = huCD4_1–32-YFP V28A (Homo sapiens, UniProt P01730, V28A); test: CADA inhibition of huCD4_1–32-YFP secretion; format: cell-based
Method in brief: as §2

FL huCD4 K27A = FL huCD4 K27A (Homo sapiens, UniProt P01730, K27A); test: CADA down-modulation of cellular huCD4; format: cell-based
Method in brief: as §1

huCD4_1–32-YFP P6A = huCD4_1–32-YFP P6A (Homo sapiens, UniProt P01730, P6A); test: CADA inhibition of huCD4_1–32-YFP secretion; format: cell-based
Method in brief: as §2

FL huCD4 N2A = FL huCD4 N2A (Homo sapiens, UniProt P01730, N2A); test: CADA down-modulation of cellular huCD4; format: cell-based
Method in brief: as §1

FL huCD4 Q15A;P20A = FL huCD4 Q15A;P20A (Homo sapiens, UniProt P01730, P20A/Q15A); test: CADA down-modulation of cellular huCD4; format: cell-based; settings: HEK293T, 48h
Method in brief: as §1

FL huCD4 K33A = FL huCD4 K33A (Homo sapiens, UniProt P01730, K33A); test: CADA down-modulation of cellular huCD4; format: cell-based; settings: HEK293T, 48h
Method in brief: as §1

FL huCD4 R8A = FL huCD4 R8A (Homo sapiens, UniProt P01730, R8A); test: CADA down-modulation of cellular huCD4; format: cell-based; settings: read-out: Cellular huCD4 IC50 (μM) Mean, HEK293T, CADA 48h
Method in brief: as §1

FL huCD4 T23A = FL huCD4 T23A (Homo sapiens, UniProt P01730, T23A); test: CADA down-modulation of cellular huCD4; format: cell-based
Method in brief: as §1

FL huCD4 V28A = FL huCD4 V28A (Homo sapiens, UniProt P01730, V28A); test: CADA down-modulation of cellular huCD4; format: cell-based
Method in brief: as §1

[2] = + less, − more sensitive to CADA
[3] = read-out: Cellular huCD4 IC50 (μM) Mean, HEK293T, CADA 48h
[4] = read-out: Secreted YFP IC50 (μM) Mean, HEK293T, CADA 48h

In the case of C=C1CN(S(=O)(=O)c2ccc(C)cc2)CCCN(Cc2ccccc2)CCCN(S(=O)(=O)c2ccc(C)cc2)C1 [CADA, Cyclotriazadisulfonamide], the “sensitivity of translocation towards CADA compared to WT” value [1] is reported as “higher sensitivity towards CADA”, the “sensitivity to CADA” value (FL huCD4 K27R) is reported as “kept full sensitivity to CADA” and the “Cellular huCD4 FC (fold change of mean IC50 relative to WT)” value (FL huCD4 R3A; [2]) is reported as −1.1. The IC50 (FL huCD4 R3A; [3]) was 0.47 µM, the “Cellular huCD4 FC (fold change of mean IC50 relative to WT)” value (FL huCD4 L11A; [2]) was −4.5 and the IC50 (FL huCD4 L11A; [3]) was 0.12 µM. The “Secreted YFP FC (fold change of mean IC50 relative to WT)” value (huCD4_1–32-YFP A22V; [2]) was “+1.2”, the IC50 (huCD4_1–32-YFP A22V; [4]) was 1.58 µM and the “Cellular huCD4 FC (fold change of mean IC50 relative to WT)” value (FL huCD4 K26A; [2]) was “+2.7”. For the same compound, the IC50 (FL huCD4 K26A; [3]) was 1.44 µM, the “sensitivity to CADA” value (FL huCD4 K27E) was “copied the alanine substitution phenotypes” and the “Cellular huCD4 FC (fold change of mean IC50 relative to WT)” value (FL huCD4 V5A; [2]) was −1.9. The IC50 (FL huCD4 V5A; [3]) was 0.29 µM, the “Secreted YFP FC (fold change of mean IC50 relative to WT)” value (huCD4_1–32-YFP P20A; [2]) was “>+39” and the IC50 (huCD4_1–32-YFP P20A; [4]) was > 50 µM. For the same compound, the “Cellular huCD4 FC (fold change of mean IC50 relative to WT)” value (FL huCD4 L18A; [2]) was −5.4, the IC50 (FL huCD4 L18A; [3]) was 0.1 µM and the “Cellular huCD4 FC (fold change of mean IC50 relative to WT)” value (FL huCD4 H9A; [2]) was “+1.1”. For the same compound, the IC50 (FL huCD4 H9A; [3]) was 0.62 µM, the “Cellular huCD4 FC (fold change of mean IC50 relative to WT)” value (FL huCD4 Q24A; [2]) was “+2.3” and the IC50 (FL huCD4 Q24A; [3]) was 1.22 µM. For the same compound, the “Secreted YFP FC (fold change of mean IC50 relative to WT)” value (huCD4_1–32-YFP V28A; [2]) was −1.8, the IC50 (huCD4_1–32-YFP V28A; [4]) was 0.72 µM and the “Cellular huCD4 FC (fold change of mean IC50 relative to WT)” value (FL huCD4 K27A; [2]) was “+2.4”. The IC50 (FL huCD4 K27A; [3]) was 1.3 µM, the “Secreted YFP FC (fold change of mean IC50 relative to WT)” value (huCD4_1–32-YFP P6A; [2]) was −2.3 and the IC50 (huCD4_1–32-YFP P6A; [4]) was 0.55 µM. For the same compound, the “Cellular huCD4 FC (fold change of mean IC50 relative to WT)” value (FL huCD4 N2A; [2]) was “+1.4”, the IC50 (FL huCD4 N2A; [3]) was 0.73 µM and the “sensitivity to CADA” value (FL huCD4 Q15A;P20A) was “no longer responded to CADA”. The IC50 (FL huCD4 K33A) was > 50000 nM, the IC50 (FL huCD4 R8A) was 4.2 µM and the “Cellular huCD4 FC (fold change of mean IC50 relative to WT)” value (FL huCD4 T23A; [2]) was “+1.6”. The IC50 (FL huCD4 T23A; [3]) was 0.87 µM, the “Cellular huCD4 FC (fold change of mean IC50 relative to WT)” value (FL huCD4 V28A; [2]) was 1.00 and the IC50 (FL huCD4 V28A; [3]) was 0.54 µM.
